Screening results as filed in PubChem BioAssay.
Only some compounds are listed: those with a hit (about 4.1% of all), similar ones and a draw of the others.
KCNK3 block: human KCNK3 channel inhibition, primary screen; CHO-KCNK3 thallium flux, FluxOR fluorescence; active compounds read low; B-score at 10 µM; 340,000 compounds, 0.84% hits; AID 602410;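 active = B-score under library mean minus 4 SD, starting fluorescence ratio at most library mean plus 5 SD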;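 also: more negative B-score means stronger inhibition of thallium flux through KCNK3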
KCNQ1 inh: blocks the human KCNQ1 potassium channel | P51787 | 310,000 compounds, 1.3% hits | CHO-K1 KCNQ1, FluxOR thallium flux fluorescence; active compounds read high | B-score at 10 µM;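 active = compounds whose thallium flux B-score, printed positive for inhibition, exceeds three library SD while starting fluorescence stays within three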;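 also: channel opened by potassium depolarization with thallium stimulus after 20 min compound exposure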
KCNK9 inh: blocks the human KCNK9 two-pore domain potassium channel. 310,000 compounds, 1.2% hits. HEK293 KCNK9, FluxOR thallium flux fluorescence; active compounds read low. B-score at 10 µM;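 active = ratio B-score over 3 SD below the library mean, with starting fluorescence within 5 SD of its mean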;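 also: negative B-score means less thallium flux so channel inhibition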
Target sequence (Q9NPC2 whole entry, looked up, the tested form may be a part): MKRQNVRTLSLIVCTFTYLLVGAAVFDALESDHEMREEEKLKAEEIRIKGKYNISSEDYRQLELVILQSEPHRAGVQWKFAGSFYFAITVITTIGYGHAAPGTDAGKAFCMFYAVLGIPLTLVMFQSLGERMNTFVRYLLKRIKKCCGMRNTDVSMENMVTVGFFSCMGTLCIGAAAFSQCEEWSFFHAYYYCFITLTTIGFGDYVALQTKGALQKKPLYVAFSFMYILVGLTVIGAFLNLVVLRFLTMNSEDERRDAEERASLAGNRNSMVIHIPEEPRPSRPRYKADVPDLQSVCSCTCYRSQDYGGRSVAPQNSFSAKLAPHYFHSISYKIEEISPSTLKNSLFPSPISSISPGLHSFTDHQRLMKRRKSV
hERG rescue: compounds protecting human hERG from proarrhythmic drug block; Q12809; CHO-hERG, FluxOR thallium flux, dofetilide IC70 present; activation (rescue from dofetilide block), less the hit threshold, % at 10 µM; 310,000 compounds, 0.51% hits; AID 1511;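 active = activation above the mean of controls blocked by dofetilide plus 5 SD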;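 also: thallium influx through hERG after potassium depolarization seen as dye fluorescence rise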
KCNQ1 pot: potentiates or activates the human KCNQ1 potassium channel; P51787; CHO-K1 KCNQ1, thallium flux FluxOR fluorescence; active compounds read high; B-score at 10 µM; 310,000 compounds, 0.35% hits;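 active = fluorescence ratio B-score, a plate-corrected score, at least three library SD, with initial intensity B-score within 5 SD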
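Material: CHO-K1 cells stably expressing KCNQ1. Medium: assay buffer for compound exposure, DMSO matched across wells. Reagent: K+/Tl+ depolarizing stimulus. Compound dosing: single-concentration screen. Times: 37 °C overnight plating, 90-min dark dye load, 20-min compound pretreatment. Technique: FluxOR Tl+ flux fluorescence.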
KCC2 mod: KCC2 (human) Cl- transport modulation; Q9H2X9; KCC2 cells, thallium flux FluoZin-2 fluorescence; B-score of Tl+ flux slope (higher = more flux/activation; lower = inhibition) at 10 µM; 190,000 compounds, 2.2% hits; AID 1456;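 active = thallium flux slope and its plate-corrected score both differing from the plate sample mean at a set confidence after two filtering rounds, in either direction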;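 also: slope of fluorescence scaled to starting intensity during 10 to 20 s after thallium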
KCC2 sec1: confirmation of human KCC2 transport modulators; shares compounds with KCC2 mod; 3,700 compounds, 15% hits; HEK293-KCC2, thallium flux, FluoZin2 fluorescence; active compounds read high; normalised thallium flux (F/F0 slope) at 10 µM;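 active = thallium flux slope above the same plate's solvent-only control mean plus 3 SD; inconclusive = the two replicate wells disagree; inactive = no significant difference from solvent-only control wells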
KCC2 bumet counter: thallium flux despite bumetanide block in KCC2 cells, secondary assay 3. normalized thallium flux at 10 µM. HEK293-KCC2 + bumetanide/ouabain, thallium flux FluoZin2; active compounds read high. shares compounds with KCC2 mod. 3,700 compounds, 49% hits. AID 1714;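 active = thallium entry rate above the same plate's blocked-transporter control wells by more than 3 SD; inconclusive = the two repeat wells disagree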;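 also: raw slope of fluorescence over initial fluorescence between 10 and 20 s after thallium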
KCC2 sec2: confirmation of human KCC2 transport modulators | shares compounds with KCC2 mod | normalized thallium flux at 10 µM | 3,700 compounds, 23% hits | HEK293-KCC2, thallium flux FluoZin2 fluorescence; actives lie on both sides; F/F0 rise rate, 10–20 s post-thallium;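 active = thallium flux slope more than 3 SD above or below the plate's solvent-only control mean, mostly below; inconclusive = the two repeat wells disagreed; inactive = no significant shift from solvent-only controls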
HEK counter1: counter-screen for KCC2 modulators: effect in parental HEK293 cells. shares compounds with KCC2 mod. thallium flux FluoZin2, ouabain; baseline-ratio fluorescence slope, 10–20 s after thallium. thallium flux rate (normalised fluorescence) at 10 µM. 3,700 compounds, 46% hits;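 active = thallium flux rate significantly above the same plate's solvent-only control wells, beyond their mean plus 3 SD; inconclusive = the two replicate wells gave conflicting results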
KCC2 ouabain: confirmation of human KCC2 modulators with ouabain | shares compounds with KCC2 mod | HEK293-KCC2, thallium flux FluoZin2 fluorescence; bidirectional: low = inhibitor, high = activator | raw Tl+ flux slope (below DMSO = inhibition, above = activation) at 10 µM | 3,700 compounds, 48% hits | AID 1717;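 active = thallium flux slope beyond 3 SD from same-plate DMSO control mean in most replicates, usually higher, sometimes lower; inconclusive = repeat tests gave conflicting results; inactive = no significant difference from controls in most replicates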;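 also: slope of initial-normalized fluorescence between seconds 10 and 20 after thallium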
HEK293 Tl flux2: parental HEK flux effect, counter-screen 2. 3,700 compounds, 33% hits. HEK293 parental, thallium flux FluoZin-2 fluorescence slope. shares compounds with KCC2 mod. AID 1718. thallium flux slope at 10 µM;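 active = thallium flux slope above the same plate's solvent-control mean plus 3 SD in both duplicate wells; inconclusive = duplicate wells that disagreed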;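 also: run without ouabain in cells lacking the KCC2 cotransporter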
Numbers stand for hits; – = inactive; ? = inconclusive; · = no result shown.

SMILES	KCNK3 block	KCNQ1 inh	KCNK9 inh	hERG rescue	KCNQ1 pot	KCC2 mod	KCC2 sec1	KCC2 bumet counter	KCC2 sec2	HEK counter1	KCC2 ouabain	HEK293 Tl flux2
c1ccc(-c2csc3ncnc(NCc4ccccn4)c23)cc1	–	–	–	–	–	–	·	·	·	·	·	·
O=C(Nc1ccc(O)c2c(=O)cc(-c3ccccc3Cl)oc12)c1ccccc1Cl	–	–	–	–	–	–	·	·	·	·	·	·
CCCCc1c(C)nc2cc(-c3ccco3)[nH]n2c1=O	–	–	–	–	–	4.46	–	0.0139	–	0.0129	?	0.015
Cc1ccc(OCC(=O)NNC(=O)C(=O)N2CCCC2)c(C)c1	–	–	–	–	–	4.3	–	0.013	–	0.013	?	0.015
CCc1nnc(NC(=O)CSc2ncnc3scc(-c4ccc(C)cc4)c23)s1	–	–	–	–	–	–	·	·	·	·	·	·
S=C(Nc1ccc(Oc2ccccc2)cc1)N1CCOCC1	–	–	–	–	–	·	·	·	·	·	·	·
O=C(NNC(=O)c1ccc(Oc2cc(Cl)cc(Cl)c2)o1)c1ccccc1	–	–	–	–	–	28	0.014	0.051	–	0.02	0.036	0.012
COc1ccc(S(=O)(=O)N2CCOCC2)cc1NC(=O)c1sccc1C	–	·	·	·	·	·	·	·	·	·	·	·
CCc1ccc(OCCNC(=O)c2ccccc2SCc2ccc(F)cc2)cc1	–	–	–	–	–	-8.8	–	–	0.023	–	0.013	–
Cc1ccc(C(=O)NC(=S)N2CCN(C(=O)OC(C)(C)C)CC2)cc1Br	–	–	–	–	–	19	?	0.088	0.074	0.062	0.087	0.057
CCCc1cc(=O)oc2c3c(cc(OCC(=O)NCCN4CCOCC4)c12)OC(C)(C)CC3	–	–	–	–	–	·	·	·	·	·	·	·
CCOC(=O)CC(N)c1ccc2c(c1)OCO2 (stereo not given)	·	–	–	–	–	–	·	·	·	·	·	·
Cc1cn([C@H](C(=O)NCCCCCCCCCCC(=O)N2CCN(C(=O)OC(C)(C)C)CC2)[C@@H](C)O)nn1	–	·	·	·	·	·	·	·	·	·	·	·
Cc1ccc(SC[C@H](CC(C)C)N2CCN(CCc3ccccc3)CCC2=O)cc1	–	–	–	–	–	-4.39	–	–	–	–	0.0174	–
CCn1c(-c2ccco2)n[nH]c1=S	–	–	–	–	–	–	·	·	·	·	·	·
CCN(CC)S(=O)(=O)c1cccc(NC(=O)C(=O)c2c(-c3ccccc3)cc3ccccn23)c1	–	–	–	–	–	-2.89	–	–	–	–	–	–
COc1cccc(C(=O)CC(=O)C(=O)Nc2cc(OC)ccc2OC)c1	–	–	–	–	–	·	·	·	·	·	·	·
CCCCCCCCC(=O)N/N=C/c1cccc(Br)c1	–	–	–	–	–	5.5	–	?	–	–	–	–
COc1ccc(NC(C)=O)cc1NC(C)C(=O)Nc1ccc(S(=O)(=O)N2CCCCC2)cc1 (stereo not given)	–	·	·	·	·	·	·	·	·	·	·	·
